≈ marks a conversion by molar mass, not a printed value. Calls of active or inactive are those of the source. The calls are words filed in the database; no cut-off is given here. Starred links: 1 amine or outer side, 2 acyl side, 3 side chain; linkers in the order of their positions; H or OH if unused. Non-standard residues stand in square brackets, D forms with d. Residues, ends and D or L forms follow the SMILES beside them. X2 = CCCCCCCCCCCCCCCCN([C@@H](C)C(=O)[*:2])[*:1]
Tests used:
[1] = Retention time of the compound by RP-HPLC analysis; type: physicochemical
Summary of the method: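 Reverse-phase HPLC, linear gradient 0–100% acetonitrile in water with 0.1% TFA over 20 min; retention time recorded.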

Acinetobacter baumannii [2] = assay: Antibacterial activity against Acinetobacter baumannii incubated for 20 to 24 hrs by broth microdilution method; type: functional; details: time 20-24 hrs
Summary of the method: (§1)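 Broth microdilution: colonies suspended directly to 1.5×10^8 CFU/mL (0.5 McFarland), then diluted in Mueller–Hinton broth to ~10^5 CFU/mL final. PA stock 1 mg/mL in water, pH 7, serially diluted in MHB. Plates incubated 20–24 h at 37 °C. MIC = lowest concentration inhibiting growth, read as OD600 with optional 1% TTC staining. Triplicate.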

Escherichia coli [3] = assay: Antibacterial activity against Escherichia coli K12 incubated for 20 to 24 hrs by broth microdilution method; type: functional; details: time 20-24 hrs; summary of the method: as §1
Staphylococcus aureus [4] = assay: Antibacterial activity against methicillin-resistant Staphylococcus aureus JE2 incubated for 20 to 24 hrs by broth microdilution method; type: functional; details: time 20-24 hrs
Summary of the method: (§2)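 Broth microdilution in MHB: direct colony suspension at 0.5 McFarland diluted to ~10^5 CFU/mL final; peptide stock 1 mg/mL in water at pH 7, serially diluted. Incubated 20-24 h at 37 °C; MIC taken as the lowest concentration inhibiting growth (OD 600 nm, 1% TTC stain); triplicate; vancomycin and gentamicin as positive controls.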

Staphylococcus aureus [5] = assay: Antibacterial activity against methicillin-resistant Staphylococcus aureus 13C incubated for 20 to 24 hrs by broth microdilution method; type: functional; details: time 20-24 hrs; summary of the method: as §2
Staphylococcus aureus [6] = assay: Antibacterial activity against methicillin-resistant Staphylococcus aureus LAC incubated for 20 to 24 hrs by broth microdilution method; type: functional; details: time 20-24 hrs; summary of the method: as §2
Escherichia coli [7] = assay: Synergistic antibacterial activity against Escherichia coli K12 assessed as fractional inhibitory concentration index incubated for 20 to 24 hrs in presence of rifampicin by checkerboard broth microdilution assay; type: functional; details: time 20-24 hrs
Summary of the method: (§3)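 Checkerboard broth microdilution. E. coli K12 or A. baumannii clinical isolate grown to mid-log (OD ~0.8) and diluted to ~10^5 CFU/mL in MHB. Two-fold dilutions of rifampicin or vancomycin run across the plate against two-fold PA dilutions down it. Incubated 20–24 h at 37 °C, OD read at 470 nm. FICi calculated from the combination MICs.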

Acinetobacter baumannii [8] = assay: Synergistic antibacterial activity against Acinetobacter baumannii assessed as fractional inhibitory concentration index incubated for 20 to 24 hrs in presence of rifampicin by checkerboard broth microdilution assay; type: functional; details: time 20-24 hrs; summary of the method: as §3
Cell membrane [9] = assay: Induction of inner membrane permeability in Escherichia coli K12 at 4 ug/mL by propidium iodide staining based spectrofluorometry; type: subcellular; details: dose 4.0 µg/ml
Summary of the method: (§4)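 E. coli K12 grown in MHB to mid-log, washed twice in PBS, and diluted to 10^6 CFU/mL in 5 mM HEPES + glucose. Cells preincubated with […] at least 15 min at 37 °C. Then treated with agent at 1/8, 1× or 2× MIC, or with PA–vancomycin 1:1. Fluorescence read at ex 535 / em 615 nm. Polymyxin B as positive control; untreated cells as negative control.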

Cell membrane [10] = assay: Induction of inner membrane permeability in Escherichia coli K12 at 8 to 16 ug/mL by propidium iodide staining based spectrofluorometry; type: subcellular; details: dose 8-16 µg/ml; summary of the method: as §4
Staphylococcus aureus [11] = assay: Induction of morphological changes in methicillin-resistant Staphylococcus aureus JE2 assessed as membrane deformations with protruding bumps at 8 ug/ml incubated for 2 hrs by scanning electron microscopy; type: functional, organism-based; details: dose 8.0 µg/ml
Staphylococcus aureus [12] = assay: Induction of morphological changes in methicillin-resistant Staphylococcus aureus JE2 assessed as membrane deformations with protruding holes at 8 ug/ml incubated for 2 hrs by scanning electron microscopy; type: functional, organism-based; details: dose 8.0 µg/ml
Staphylococcus aureus [13] = assay: Induction of morphological changes in Methicillin-resistant Staphylococcus aureus JE2 assessed as cytoplasmic leakage at 8 ug/ml incubated for 2 hrs by scanning electron microscopy; type: functional, organism-based; details: dose 8.0 µg/ml
Escherichia coli [14] = assay: Induction of morphological changes in Escherichia coli K12 assessed as membrane deformations with protruding bumps at 8 ug/ml incubated for 2 hrs by scanning electron microscopy; type: functional, organism-based; details: dose 8.0 µg/ml
Escherichia coli [15] = assay: Induction of morphological changes in Escherichia coli K12 assessed as membrane deformations with protruding holes at 8 ug/ml incubated for 2 hrs by scanning electron microscopy; type: functional, organism-based; details: dose 8.0 µg/ml
Escherichia coli [16] = assay: Induction of morphological changes in Escherichia coli K12 assessed as cytoplasmic leakage at 8 ug/ml incubated for 2 hrs by scanning electron microscopy; type: functional, organism-based; details: dose 8.0 µg/ml
Staphylococcus aureus [17] = assay: Antibacterial activity against methicillin resistant Staphylococcus aureus JE2 measured over 21 days by broth microdilution method; type: functional, organism-based; details: time 21.0 day
HEK293 = assay: Cytotoxicity against HEK293 cells assessed as reduction in cell viability at 64 to 256 ug/ml incubated for 24 hrs by XTT assay; type: toxicity, cell-based; details: human, hek293, 24 h, dose 64-256 µg/ml
Summary of the method: (§5)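 HEK-293 cells, passages 3–8, seeded at 5×10^4 per well and preincubated 24 h at 37 °C, 5% CO2. Medium replaced with serially diluted PA, final 8–256 µg/mL, for 24 h, in triplicate. XTT reagent (0.5 mg/mL) added for 4 h at 37 °C, then absorbance read at 600 nm.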

[18] = Toxicity in Galleria mellonella assessed as survival at 75 mg/kg measured after 4 days relative to control; type: organism-based; details: in vivo, time 4 day
Summary of the method: (§6)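 Acute toxicity in G. mellonella larvae following OECD guidelines: cohorts of five larvae injected starting at 25 mg/kg, retested […] on new larvae if lethality was under 40%, continuing until a toxic dose was found; incubated at 37 °C with mortality recorded daily over 4 days.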

[19] = Toxicity in Galleria mellonella assessed as survival at 125 to 150 mg/kg measured after 4 days relative to control; type: organism-based; details: in vivo, dose 125-150 mg/kg, time 4 day; summary of the method: as §6
Staphylococcus aureus [20] = assay: Antibacterial activity against Methicillin-resistant Staphylococcus aureus JE2 infected in Galleria mellonella assessed as survival at 75 mg/kg measured after 4 days relative to control; type: functional; details: JE2, 96 h, time 4 day
Summary of the method: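 G. mellonella larvae injected with 10 µL MRSA JE2 at a pre-set infective dose (60-80% lethality within 48 h, not 100% within 24 h) into last left proleg; after 2 h, 10 µL peptide or antibiotic injected into last right proleg; larvae held at 37 °C, mortality recorded daily for 4 days; untreated infected and PBS-only larvae as controls.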

[21] = Self assembly property of the compound assessed as zeta potential at 250 ug/mL at pH 7 measured after 2 hrs; type: physicochemical; details: pH 7, 2 h, dose 250 µg/ml
Summary of the method: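 Peptide self-assembled at 1 mg/mL, pH 7, annealed 2 h at 80 °C, and aged overnight. Diluted to 250 µg/mL in water; zeta potential measured at 25 °C.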

[22] = Self assembly property of the compound assessed as width of micelles at 1 mg/ml incubated overnight by transmission electron microscopy; type: physicochemical
Summary of the method: (§7)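 Samples were dissolved at 2 mM in water, pH 7, and left at room temperature overnight. Applied to copper grids for 5 min, blotted, and negatively stained with NanoVan for 30 s. Imaged by TEM at 120 kV.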

Staphylococcus aureus [23] = assay: Disruption of preformed biofilm in methicillin-resistant Staphylococcus aureus JE2 at MIC to 4 times MIC; type: functional, organism-based
Staphylococcus aureus [24] = assay: Inhibition of biofilm formation in methicillin-resistant Staphylococcus aureus JE2 at MIC; type: functional, organism-based
Acinetobacter baumannii [25] = assay: Synergistic antibacterial activity against Acinetobacter baumannii assessed as potentiation of rifampicin-induced antibacterial activity by measuring fold increase in rifampicin MIC incubated for 20 to 24 hrs by checkerboard broth microdilution assay relative to rifampicin alone; type: functional; details: time 20-24 hrs; summary of the method: as §3
Cell membrane [26] = assay: Induction of inner membrane permeability in methicillin-resistant Staphylococcus aureus JE2 assessed as shift in bacterial zeta potential at 40 ug/ml measured after 1 hr; type: subcellular; details: dose 40.0 µg/ml
Summary of the method: (§8)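 Mid-log MRSA JE2 from MHB (OD ~0.8) washed and resuspended in PBS at 5×10^7 CFU/mL, exposed to peptide at 10 × MIC for 1 h, then zeta potential measured at 25 °C; untreated cells as negative control, daptomycin and polymyxin B as reference drugs.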

Cell membrane [27] = assay: Induction of inner membrane permeability in Escherichia coli K12 assessed as shift in bacterial zeta potential at 40 ug/ml measured after 1 hr; type: subcellular; details: dose 40.0 µg/ml
[28] = Cytotoxicity against HEK293 cells assessed as cell viability up to 64 ug/ml incubated for 24 hrs by XTT assay relative to control; type: toxicity, cell-based; details: human, up to 64 µg/mL, read-out: Activity; summary of the method: as §5
Escherichia coli [29] = assay: Ratio of MIC for Escherichia coli K12 at pH 5.5 to MIC for Escherichia coli K12 at pH 7.0
Staphylococcus aureus [30] = assay: Ratio of MIC for methicillin-resistant Staphylococcus aureus JE2 at pH 5.5 to MIC for methicillin-resistant Staphylococcus aureus JE2 at pH 7.0
Staphylococcus aureus [31] = assay: Antibacterial activity against methicillin resistant Staphylococcus aureus JE2 assessed as fold increase in MIC after 5 days by broth microdilution method relative to MIC before 5 days; type: functional; details: time 5 day
[32] = Hemolytic activity in human red blood cells assessed as hemolysis at 8 ug/ml incubated for 60 min relative to control; type: toxicity, cell-based, Erythrocyte; details: at 8 µg/mL, read-out: Activity
Summary of the method: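 Washed human RBCs at 0.25×10^8 cells/mL final in PBS, mixed with PA (stocks 16–1024 µg/mL, equal volume). Shaken 10 min, then incubated 60 min at 37 °C, 5% CO2. Cells pelleted at 1000 × g; supernatant hemoglobin read at OD405. 5% Triton X-100 taken as 100% hemolysis; water as negative control.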

[33] = Self assembly property of the compound assessed as formation of micelles at 1 mg/ml incubated overnight by transmission electron microscopy; type: physicochemical; summary of the method: as §7
Escherichia coli [34] = assay: Synergistic antibacterial activity against Escherichia coli K12 assessed as potentiation of rifampicin-induced antibacterial activity by measuring fold increase in rifampicin MIC incubated for 20 to 24 hrs by checkerboard broth microdilution assay relative to rifampicin alone; type: functional; details: time 20-24 hrs; summary of the method: as §3
Cell membrane [35] = assay: Induction of inner membrane permeability in Escherichia coli K12 assessed as shift in bacterial zeta potential at 80 ug/ml measured after 1 hr; type: subcellular; details: dose 80.0 µg/ml
Cell membrane [36] = assay: Induction of inner membrane permeability in methicillin-resistant Staphylococcus aureus JE2 assessed as shift in bacterial zeta potential at 80 ug/ml measured after 1 hr; type: subcellular; details: dose 80.0 µg/ml; summary of the method: as §8

CCCCCCCCCCCCCCCCN[C@@H](CCCCN)C(=O)N[C@@H](CCCNC(=N)N)C(=O)N[C@@H](CCCCN)C(=O)N[C@@H](CCCNC(=N)N)C(=O)O
Retention_time [1]: 13.8 min
MIC (Acinetobacter baumannii [2]): 8 µg/mL (≈ 9.86 µM)
MIC (Escherichia coli [3]): 4 µg/mL (≈ 4.93 µM)
MIC (Staphylococcus aureus [4]): 4 µg/mL (≈ 4.93 µM)
MIC (Staphylococcus aureus [5]): 8 µg/mL (≈ 9.86 µM)
MIC (Staphylococcus aureus [6]): 8 µg/mL (≈ 9.86 µM)
fractional inhibitory concentration index (FICI) (Escherichia coli [7]): 0.62
fractional inhibitory concentration index (FICI) (Acinetobacter baumannii [8]): 0.75
Activity (Cell membrane [9]): inactive
Activity (Cell membrane [10]): Active
Activity (Staphylococcus aureus [11]): Active
Activity (Staphylococcus aureus [12]): Active
Activity (Staphylococcus aureus [13]): Active
Activity (Escherichia coli [14]): Active
Activity (Escherichia coli [15]): Active
Activity (Escherichia coli [16]): Active
Activity (Staphylococcus aureus [17]): Active
Activity (HEK293): Non-Toxic
survival at 96 h [18]: 100%
survival at 96 h [19]: 80%
survival at 75 mg/kg (Staphylococcus aureus [20]): 60%
Activity [21]: 15 mV
Activity [22]: 7 nm
Activity (Staphylococcus aureus [23]): inactive
inhibition (Staphylococcus aureus [24]): Active
fold change (FC) (Acinetobacter baumannii [25]): 2
Activity (Cell membrane [26]): Active
Activity (Cell membrane [27]): Active
viability at 24 h [28]: 100%
Ratio (Escherichia coli [29]): > 1
Ratio (Staphylococcus aureus [30]): > 1

CCCCCCCCCCCCCCCCN[C@@H](C)C(=O)N[C@@H](C)C(=O)N[C@@H](C)C(=O)N[C@@H](CCCCN)C(=O)N[C@@H](CCCNC(=N)N)C(=O)N[C@@H](CCCCN)C(=O)N[C@@H](CCCNC(=N)N)C(=O)O (H-[X2]AAKRKR-OH)
Retention_time [1]: 14.3 min
MIC (Acinetobacter baumannii [2]): 4 µg/mL (≈ 3.9 µM)
MIC (Escherichia coli [3]): 8 µg/mL (≈ 7.81 µM)
MIC (Staphylococcus aureus [4]): 8 µg/mL (≈ 7.81 µM)
MIC (Staphylococcus aureus [5]): 8 µg/mL (≈ 7.81 µM)
MIC (Staphylococcus aureus [6]): 8 µg/mL (≈ 7.81 µM)
fractional inhibitory concentration index (FICI) (Escherichia coli [7]): 0.62
fractional inhibitory concentration index (FICI) (Acinetobacter baumannii [8]): 0.75
Activity (Cell membrane [9]): inactive
Activity (Cell membrane [10]): Active
fold change (FC) (Staphylococcus aureus [31]): 2
Activity (HEK293): Non-Toxic
hemolysis at 1 h, 8 ug/ml [32]: 33.3%
Activity [21]: 10.8 mV
Activity [33]: Active
fold change (FC) (Escherichia coli [34]): 8
fold change (FC) (Acinetobacter baumannii [25]): 2
Activity (Cell membrane [35]): Active
Activity (Cell membrane [36]): Active
viability at 24 h [28]: 100%

Reference: ChEMBL document CHEMBL5365541, “Designing peptide amphiphiles as novel antibacterials and antibiotic adjuvants against gram-negative bacteria” (Bioorg Med Chem, 2023)
